MsrA act: bovine methionine sulfoxide reductase A activation | purified bovine MsrA, absorbance read-out | activation, % at 10.6 µM | 360,000 compounds, 0.3% hits; in the data active = activation above about 7.5%;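 also: 0% = vehicle and 100% = reference activator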
GalR3 antag: human GalR3 antagonism. HEK293 GalR3-CNG cAMP membrane potential fluorescence; galR3 body fused to GalR1 C-terminus. inhibition, % at 3 µM. 360,000 compounds, 0.44% hits;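 active = inhibition above the screen-wide average plus 3 SD, cut at about 13% in these data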;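 also: forskolin and galanin both at EC90 stimulate the cells; cAMP rise reported by CNG channel membrane potential dye signal; 0% = forskolin plus galanin with DMSO and 100% = forskolin alone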
Target sequence (O60755 1-299 limits assumed): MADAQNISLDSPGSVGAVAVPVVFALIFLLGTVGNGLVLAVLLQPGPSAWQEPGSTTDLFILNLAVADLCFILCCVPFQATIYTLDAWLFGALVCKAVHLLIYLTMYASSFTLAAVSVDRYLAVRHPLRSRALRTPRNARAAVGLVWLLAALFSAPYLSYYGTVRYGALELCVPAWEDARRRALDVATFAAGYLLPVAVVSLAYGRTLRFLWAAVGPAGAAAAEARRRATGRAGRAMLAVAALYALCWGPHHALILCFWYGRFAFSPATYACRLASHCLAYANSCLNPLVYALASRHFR
NadD block: NadD (S. aureus) enzyme inhibition; inhibition, % at 20 µM; purified NadD enzyme, colorimetric absorbance read-out; 360,000 compounds, 0.78% hits; in the data active = inhibition above about 26%
MsrA inh: bovine MsrA inhibition. purified bovine MsrA, absorbance read-out. inhibition, % at 15.5 µM. 360,000 compounds, 0.75% hits; in the data active = inhibition above about 4.5%;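 also: 0% = vehicle wells with enzyme and 100% = reference inhibitor wells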
NR2E3 ag-1: NR2E3 (human) agonism. GST-NR2E3/biotin-RetCOR TR-FRET, 1536-well. AID 2300. inhibition of corepressor binding, % at 4.78 µM. Q9Y5X4. 320,000 compounds, 0.12% hits;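 active = percent inhibition above the cutoff of mean plus 3 SD of all tested compounds, set per screening campaign, cut at about 20% in these data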;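 also: 0% = DMSO wells and 100% = biotin wells as full block of FRET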
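System: GST-tagged NR2E3 plus biotinylated RetCOR corepressor; Amount: 1.35 nM GST-tagged NR2E3 final; Dosing: single nominal compound dose of 4.8 µM; Schedule: 5 h incubation at 4 °C; Technique: TR-FRET with europium anti-GST and streptavidin-D2, 340 nm excitation; Controls: biotin wells as high control, 0.6% DMSO wells as low control.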
NR2E3 ag-2: human photoreceptor-specific nuclear receptor agonism; 360,000 compounds, 0.35% hits; AID 602229; inhibition of corepressor binding, % at 3.98 µM; CHO-S Gal4-NCOR/VP16-NR2E3 two-hybrid, luciferase; Q9Y5X4;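 active = inhibition above the mean of all tested compounds plus 3 SD, cut at about 70% in these data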;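 also: 0% = DMSO with NR2E3 transfected cells and 100% = cells lacking NR2E3 construct; higher means lower luciferase signal from less NR2E3 corepressor binding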
NR2E3 ag conf: NR2E3 agonism confirmed in two-hybrid assay | shares compounds with NR2E3 ag-2 | CHO-S mammalian two-hybrid NR2E3-NCOR, luciferase luminescence | inhibition, % at 3.98 µM | 2,300 compounds, 51% hits | AID 624378;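 active = average inhibition above a cutoff equal to the mean inhibition of all tested compounds plus one SD, cut at about 70% in these data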;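 also: 0% = DMSO in NR2E3 cells and 100% = DMSO in cells lacking NR2E3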
VP16 counter: reduces GAL4-VP16 reporter signal in NR2E3 counterscreen; shares compounds with NR2E3 ag-2; CHO-S GAL4-VP16 luciferase reporter, luminescence; inhibition, % at 3.98 µM; 2,300 compounds, 29% hits; AID 624379;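 active = mean inhibition above a cutoff equal to the average over all tested compounds plus one standard deviation, cut at about 70% in these data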;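 also: luciferase from a UAS reporter driven by GAL4-VP16 transactivation; 0% = DMSO with VP16-transfected cells and 100% = DMSO with cells lacking VP16; higher means less reporter light so more repression of VP16 activity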
* hit, by the source's call. Only some compounds are listed: those with a hit (about 2.5% of all), similar ones and a draw of the others.

c1ccc(-c2cc(CSc3nc4ccccc4[nH]3)on2)cc1 was read as MsrA act -5, GalR3 antag -6, NadD block 5, MsrA inh -1, NR2E3 ag-1 0, NR2E3 ag-2 63, NR2E3 ag conf 83* and VP16 counter 51.
Screening O=C(CCSc1ccc(Cl)cc1)NCc1ccccn1 returned MsrA act -4, GalR3 antag -2, NadD block -7, MsrA inh 0, NR2E3 ag-1 -2 and NR2E3 ag-2 -20.
For CCOC(=O)CNC(=O)c1sc(NC(=O)c2ccccc2)nc1C the results were MsrA act -2, GalR3 antag -2, NadD block 0, MsrA inh 0, NR2E3 ag-1 -1, NR2E3 ag-2 49, NR2E3 ag conf 3 and VP16 counter -21.
For CCOC(=O)c1sc(NC(=O)CSCc2c(C)noc2C)nc1C the results were MsrA act -3, GalR3 antag -5, NadD block -1, MsrA inh 0, NR2E3 ag-1 3 and NR2E3 ag-2 -2.
`Cc1ccc(C(=O)Nc2cccc(NC(=O)c3cccnc3)c2)cc1` gave MsrA act -1, GalR3 antag -3, NadD block 10, MsrA inh -1, NR2E3 ag-1 -3 and NR2E3 ag-2 -1.
Screening Cc1cc(=O)[nH]c(SCC(=O)Nc2ncc(S(=O)(=O)c3ccc([N+](=O)[O-])cc3)s2)n1 returned MsrA act -1, GalR3 antag -3, NadD block 11, MsrA inh 3, NR2E3 ag-1 3 and NR2E3 ag-2 0.
Screening O=c1oc2ccccc2cc1-c1csc(Nc2nc3ccc(F)cc3s2)n1 returned NR2E3 ag-1 10.
`CCOc1ccc(/C(O)=C2/C(=O)C(=O)N(CCN(CC)CC)C2c2ccco2)cc1` (stereo unspecified) gave MsrA act -1, GalR3 antag -3, NadD block -1, MsrA inh 1, NR2E3 ag-1 1 and NR2E3 ag-2 -41.
For C=CCn1c(C)cc(C(=O)COc2ccc(C)nc2[N+](=O)[O-])c1C the results were MsrA act -1, GalR3 antag -5, NadD block -11, MsrA inh 2, NR2E3 ag-1 0, NR2E3 ag-2 71*, NR2E3 ag conf 71* and VP16 counter 53.
COc1ccc(/C=C(/C#N)C(=O)Nc2cccc(C)c2C)cc1C(=O)O was read as MsrA act -4, GalR3 antag -2, NadD block -3, MsrA inh 0, NR2E3 ag-1 2 and NR2E3 ag-2 12.
For CC(Sc1nnc(NC2CC2)s1)C(=O)Nc1ccc(N2CCOCC2)cc1 (stereo unspecified) the results were MsrA act 1, GalR3 antag 2, NadD block -3, MsrA inh 1 and NR2E3 ag-2 25.
`Cc1c(C(=O)N2CCCCC2)c(S(=O)(=O)N2CCc3ccccc32)c(C)n1C` gave MsrA act -6, GalR3 antag -7, NadD block -6, MsrA inh -1, NR2E3 ag-1 3 and NR2E3 ag-2 -23.
Screening O=C(Nc1cc([N+](=O)[O-])ccc1O)c1cccc([N+](=O)[O-])c1 returned MsrA act -2, GalR3 antag -8, NadD block -2, MsrA inh 0, NR2E3 ag-1 -1 and NR2E3 ag-2 -48.
`CC(C)c1ccc(Nc2ncc3c(n2)CCN(C(=O)NC2CCCCC2)C3)cc1` gave MsrA act -2, GalR3 antag -4, NadD block -3, MsrA inh 0 and NR2E3 ag-2 -30.
`CC(NC(=O)c1ccncc1)c1ccccc1` (stereo unspecified) gave MsrA act -7, GalR3 antag -3, NadD block -2, MsrA inh 0, NR2E3 ag-1 0 and NR2E3 ag-2 0.
`Cc1ccc(NC(=S)N2CCN(C(=O)C3CCCO3)CC2)c(C)c1` (stereo unspecified) gave MsrA act -3, GalR3 antag -2, NadD block 2, MsrA inh 1, NR2E3 ag-1 -2 and NR2E3 ag-2 5.
`Cc1cc(C(=O)CSc2nc3ccc(Cl)cc3[nH]2)c(C)n1CC1CCCO1` (stereo unspecified) gave MsrA act -2, GalR3 antag -5, NadD block 25, MsrA inh 2, NR2E3 ag-1 0, NR2E3 ag-2 57, NR2E3 ag conf 80* and VP16 counter 64.
Screening Cc1ccc(C(=O)C2CCN(C(=O)c3ccc(C)cc3)CC2)cc1 returned MsrA act -8, GalR3 antag -10, NadD block -4, MsrA inh -1, NR2E3 ag-1 -2, NR2E3 ag-2 55, NR2E3 ag conf 32 and VP16 counter 27.
CCOC(=O)C(=O)/C(C#N)=C/Nc1ccc(F)cc1 was read as MsrA act -4, GalR3 antag -4, NadD block 4, MsrA inh 0, NR2E3 ag-1 3 and NR2E3 ag-2 1.
For O=C1NC(=O)C(=Cc2ccc(Cl)cc2Cl)S1 the results were MsrA act -4, GalR3 antag -3, NadD block -3, MsrA inh 4, NR2E3 ag-2 62, NR2E3 ag conf 91* and VP16 counter -4.
`Cc1ccc(NC(=O)C(C)c2ccc(-c3ccccc3)c(F)c2)cc1` (stereo unspecified) gave MsrA act -2, GalR3 antag -3, NadD block -6, MsrA inh 0, NR2E3 ag-1 0, NR2E3 ag-2 74*, NR2E3 ag conf 89* and VP16 counter 77*.
COCc1nnc(NC(=O)c2ccc(S(=O)(=O)N(CC(C)C)CC(C)C)cc2)o1 was read as MsrA act -2, GalR3 antag 1, NadD block 14, MsrA inh 0, NR2E3 ag-1 -1, NR2E3 ag-2 77*, NR2E3 ag conf 89* and VP16 counter 28.
COc1ccc(OC)c(S(=O)(=O)NC(=O)C2(C)CCN2C(=O)Cc2ccc(Cl)cc2Cl)c1 (stereo unspecified) was read as MsrA act -4, GalR3 antag -3, NadD block -6, MsrA inh 0 and NR2E3 ag-2 -2.
Screening O=C(COC(=O)c1ccc(Cl)c(S(=O)(=O)N2CCOCC2)c1)Nc1ccc2[nH]c(=O)[nH]c2c1 returned MsrA act -1, GalR3 antag -2, NadD block 11, MsrA inh 0, NR2E3 ag-1 -6 and NR2E3 ag-2 -9.

Screening data (PubChem)
